In ChEMBL document CHEMBL1137499, “A new opioid designed multiple ligand derived from the micro opioid agonist endomorphin-2 and the delta opioid antagonist pharmacophore Dmt-Tic” (Bioorg Med Chem, 2007):
Numbered stars: 1 amine (or outer) side, 2 acyl side, 3 side chain; on linkers, the order of the positions; unused ones are H or OH. Square brackets hold non-standard residues; d marks the D form. Peptide text beside a SMILES is read from it. ξ: configuration not given here. Dmt = Cc1cc(O)cc(C)c1C[C@H](N)C(=O)O; Ethylenediamine = C(CN[*:2])N[*:1]; ξTic = O=C(O)C1Cc2ccccc2CN1

Experiments:
[1] = target: Mu-type opioid receptor (Cavia porcellus, UniProt P97266); assay: Agonist activity at mu-opioid receptor in Hartley guinea pig ileum assessed as inhibition of electrically-stimulated muscle contraction; format: functional, tissue-based
Chain of Mu-type opioid receptor (Cavia porcellus, UniProt P97266) (P97266 whole entry): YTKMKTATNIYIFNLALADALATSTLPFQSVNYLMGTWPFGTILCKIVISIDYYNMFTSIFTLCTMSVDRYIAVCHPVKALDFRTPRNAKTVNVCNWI
Outline: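 Myenteric plexus longitudinal muscle strips (2-3 cm) from small intestine of male Hartley guinea pigs, held in organ baths of balanced salt solution, pH 7.5. Inhibition of electrically evoked contraction was measured. IC50 (nM) was read from dose-response curves, with dermorphin as internal standard. Values are means ± SE of five or six separate assays.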

[2] = target: Delta-type opioid receptor (Rattus norvegicus, UniProt P33533); assay: Displacement of [3H]deltorphin 2 from delta-opioid receptor in Sprague-Dawley rat brain P2 synaptosome membrane; format: tissue-based
Chain of Delta-type opioid receptor (P33533 whole entry): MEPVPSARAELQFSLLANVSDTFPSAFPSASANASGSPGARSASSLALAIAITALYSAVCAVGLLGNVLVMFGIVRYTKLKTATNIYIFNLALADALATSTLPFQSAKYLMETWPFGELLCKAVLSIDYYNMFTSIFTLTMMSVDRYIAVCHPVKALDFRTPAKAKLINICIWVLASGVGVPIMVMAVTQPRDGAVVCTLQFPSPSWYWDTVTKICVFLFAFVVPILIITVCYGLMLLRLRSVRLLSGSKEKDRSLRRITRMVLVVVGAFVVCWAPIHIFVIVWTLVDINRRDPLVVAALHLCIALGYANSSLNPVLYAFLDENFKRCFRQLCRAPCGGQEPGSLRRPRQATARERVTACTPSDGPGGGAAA
Outline: (§1)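 Competition binding at equilibrium, 2.5 h at room temperature (23 °C), on rat brain P2 synaptosomes. Filters were soaked in 0.1% polyethylenimine and washed three times with ice-cold buffered BSA. Duplicate assays used 5-8 doses and 3-5 independent membrane preparations. Ki was derived by Cheng-Prusoff; means ± SE.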

[3] = target: Mu-type opioid receptor (Rattus norvegicus, UniProt P33535); assay: Displacement of [3H]DAMGO from mu-opioid receptor in Sprague-Dawley rat brain P2 synaptosome membrane; format: tissue-based; outline: as §1
Chain of Mu-type opioid receptor (Rattus norvegicus, UniProt P33535) (P33535 whole entry): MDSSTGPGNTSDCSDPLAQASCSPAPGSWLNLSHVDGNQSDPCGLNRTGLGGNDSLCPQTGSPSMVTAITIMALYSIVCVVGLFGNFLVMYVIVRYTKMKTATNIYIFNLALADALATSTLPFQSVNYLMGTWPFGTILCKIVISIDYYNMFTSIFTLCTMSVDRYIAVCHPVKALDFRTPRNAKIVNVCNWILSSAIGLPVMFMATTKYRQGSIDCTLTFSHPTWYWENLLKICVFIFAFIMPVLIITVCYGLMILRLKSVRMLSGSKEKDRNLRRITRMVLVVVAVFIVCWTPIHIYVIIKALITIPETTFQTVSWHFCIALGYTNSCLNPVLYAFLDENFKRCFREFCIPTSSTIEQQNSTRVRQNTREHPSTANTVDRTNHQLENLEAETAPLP

[4] = organism: Rattus norvegicus; assay: Selectivity for mu-opioid receptor over delta opiod receptor in Sprague-Dawley rat brain P2 synaptosome membrane; format: tissue-based
[5] = organism: Rattus norvegicus; assay: Selectivity for delta-opioid receptor over mu opiod receptor in Sprague-Dawley rat brain P2 synaptosome membrane; format: tissue-based

Row | Compound | IC50 [1] [nM] | Ki [2] [nM] | Ki [3] [nM] | Ratio Ki [4] | Ratio Ki [5]
1 | Cc1cc(O)cc(C)c1C[C@H](N)C(=O)N1Cc2ccccc2C[C@H]1C(=O)NCCNC(=O)[C@H](Cc1ccccc1)NC(=O)[C@H](Cc1ccccc1)NC(=O)[C@@H]1CCCN1C(=O)[C@@H](N)Cc1ccc(O)cc1 | 25.1 | 1.45 | 1.03 | – | –
2 | Cc1cc(O)cc(C)c1C[C@H](N)C(=O)N1Cc2ccccc2CC1C(=O)NCCNC(=O)[C@H](Cc1ccccc1)NC(=O)[C@H](Cc1ccccc1)NC(=O)[C@@H]1CCCN1C(=O)[C@@H](N)Cc1ccc(O)cc1 (stereo partly drawn) | – | – | – | 1.41 | –
3 | Cc1cc(O)cc(C)c1C[C@H](N)C(=O)N1Cc2ccccc2CC1C(=O)NCCN (stereo partly drawn) (H-[Dmt]-[ξTic]-Ethylenediamine) | 286 | 1.81 | 2.72 | – | 3.36
